Reference: article PMC3472128 (Structure (London, England : 1993), 2012)
Entries after “also recorded” stand apart in the source; their conditions may differ.

Legend:
[1] = target: four independent Nedd4L WW domains; test: ITC, Smad7 peptide vs independent Nedd4L WW domains; assay type: binding, human; details: each of the four independent WW domains, values shown in Figure 1B only
[2] = tested on: three possible Nedd4L WW-WW pairs; test: ITC, Smad7 peptide vs Nedd4L WW-WW pairs; assay type: binding, human
Nedd4L WW2-WW3 pair = test: ITC, Smad7 peptide vs Nedd4L WW2-WW3 pair; assay type: binding, human
[3] = tested on: Nedd4L WW2-WW3 mutant constructs (bind only one PY site); test: ITC, Smad7 peptide vs Nedd4L WW2-WW3 mutant constructs; assay type: binding, human; details: two WW2-WW3 mutant constructs that bind only one PY site
Nedd4L WW domains = test: ITC, preferred Nedd4L WW domain for Smad7 peptide; assay type: binding, human
[4] = target: Nedd4L WW2 domain Arg380Glu (Homo sapiens, UniProt Q96PU5, R400E); test: ITC, Smad7 peptide vs Nedd4L WW2 Arg380Glu; assay type: binding
[5] = target: Nedd4L WW2 domain Lys378Glu (Homo sapiens, UniProt Q96PU5, K398E); test: ITC, Smad7 peptide vs Nedd4L WW2 Lys378Glu; assay type: binding
[6] = target: Nedd4L WW2 domain Lys378/Arg380 to Glu (Homo sapiens, UniProt Q96PU5, K398E/R400E); test: ITC, Smad7 peptide vs Nedd4L WW2 double mutant; assay type: binding
Smurf1 WW2 [7] = target: T1, Smurf1 WW2 (Homo sapiens, UniProt Q9HCE7); test: ITC, Smad7 peptide vs Smurf1 WW2; assay type: binding
Smurf1 WW1 [8] = test: ITC, Smad7 peptide vs Smurf1 WW1; assay type: binding, human
Smurf1 WW1-WW2 [9] = target: T2, Smurf1 WW1-WW2 (Homo sapiens, UniProt Q9HCE7); test: ITC, Smad7 peptide vs Smurf1 WW1-WW2 pair; assay type: binding
T2 sequence (Q9HCE7 233-314 isoform Q9HCE7-2): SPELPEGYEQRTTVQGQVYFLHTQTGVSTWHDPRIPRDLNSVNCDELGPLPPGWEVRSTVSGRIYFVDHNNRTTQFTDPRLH
Procedure, shortened: (§1)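 Nano ITC was run at 5, 15 and 25 °C, in Tris and in ammonium acetate at pH 7. Kd and stoichiometry come from fits. Each run was done at least three times with two protein expression batches.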

Smurf2 WW2 = test: ITC, Smad7 peptide vs Smurf2 WW2; assay type: binding, human
Smurf2 WW2-WW3 [10] = target: T3, Smurf2 WW2-WW3 (Homo sapiens, UniProt Q9HAU4); test: ITC, Smad7 peptide vs Smurf2 WW2-WW3 pair; assay type: binding
Procedure, shortened: as §1

Smurf1 WW1-WW2 Arg243Ala = test: ITC, Smad7 peptide vs Smurf1 WW1-WW2 Arg243Ala; assay type: binding, human
Smurf1 WW1-WW2 Gln249Glu = test: ITC, Smad7 peptide vs Smurf1 WW1-WW2 Gln249Glu; assay type: binding, human
[11] = tested on: Smurf1 WW1-WW2 Gln247 and Gln249 to Glu; test: ITC, Smad7 peptide vs Smurf1 WW1-WW2 Gln247 and Gln249 to Glu; assay type: binding, human
Smurf1 WW1-WW2 Arg243Glu = test: ITC, Smad7 peptide vs Smurf1 WW1-WW2 Arg243Glu; assay type: binding, human
[12] = target: Smurf1 WW2 domain Arg295Glu (Homo sapiens, UniProt Q9HCE7, R321E); test: ITC, Smad7 peptide vs Smurf1 WW2 Arg295Glu; assay type: binding
Smurf2 WW3 domain R312E = Smurf2 WW3 domain R312E (Homo sapiens, UniProt Q9HAU4, R312E); test: ITC, Smad7 peptide vs Smurf2 WW3 R312E; assay type: binding
YAP WW1 domain = YAP WW1 domain (Homo sapiens, UniProt P46937); test: ITC, Smad7 peptide vs YAP WW1; assay type: binding
YAP WW2 = test: ITC, Smad7 peptide vs YAP WW2; assay type: binding, human; details: 15°C, weaker than YAP WW1
YAP WW1-WW2 pair = YAP WW1-WW2 pair (Homo sapiens, UniProt P46937); test: ITC, YAP WW1-WW2 pair; assay type: binding
Smurf1 WW2 [13] = target: T1, Smurf1 WW2; test: IM-MS, Smurf1 WW2 dimer population; assay type: binding
Procedure, shortened: (§2)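 Traveling-wave ion mobility–mass spectrometry was run on the recombinant Smurf WW protein mixed with the Smad7 peptide. Monomer, dimer and trimer species carrying zero to three ligands were assigned by specific ionisation mass and characteristic drift time.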

Smurf1 WW1 [14] = test: IM-MS, Smurf1 WW1 dimer population; assay type: binding, human
Procedure, shortened: as §2

Smurf1 WW1-WW2 [15] = target: T2, Smurf1 WW1-WW2; test: IM-MS, complexes of Smurf1 WW1-WW2 with Smad7 peptide; assay type: binding; details: protein concentrations used in ITC (30–50 μM)
Smurf2 WW2-WW3 [16] = target: T3, Smurf2 WW2-WW3; test: IM-MS, complexes of Smurf2 WW2-WW3 with Smad7 peptide; assay type: binding; details: protein concentrations used in ITC (30–50 μM)
Smurf1 WW1-WW2 pair = test: NMR, Smad7 peptide binding to Smurf1; set-up: species or system human; details: triple resonance NMR; 285 K/298 K
Smurf2 = test: NMR, Smad7 peptide binding to Smurf2; set-up: species or system human; details: triple resonance NMR; 285 K/298 K
HA-YAP = test: Immunoprecipitation of Smad7 with HA-YAP in HEK293T cells; assay type: cell-based, human; details: full-length Smad7 wild type or variants with HA-YAP
Procedure, shortened: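 HEK293T cells were transfected with epitope-tagged constructs (HA-YAP with full-length Smad7 wild type or variants) and treated where indicated with TGF-β1 at 100 pM. Lysates were immunoprecipitated with anti-Flag antibody, then immunoblotted with antibodies against the tags.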

T3 sequence (Q9HAU4 250-333 limits assumed): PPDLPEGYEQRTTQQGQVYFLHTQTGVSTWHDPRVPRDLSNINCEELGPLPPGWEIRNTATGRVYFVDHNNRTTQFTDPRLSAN
YAP WW1-WW2 pair, sequence (P46937 163-266 limits assumed): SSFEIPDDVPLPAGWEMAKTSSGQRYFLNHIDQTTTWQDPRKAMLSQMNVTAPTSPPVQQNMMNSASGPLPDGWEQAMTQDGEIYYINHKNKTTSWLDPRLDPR
Smurf1 WW2 domain Arg295Glu, sequence (Q9HCE7 303-340 R321E limits assumed): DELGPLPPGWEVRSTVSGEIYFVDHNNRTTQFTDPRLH
YAP WW1 domain, sequence (P46937 163-206): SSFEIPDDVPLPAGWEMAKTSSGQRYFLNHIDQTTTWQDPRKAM
Nedd4L WW2 domain Lys378/Arg380 to Glu, sequence (Q96PU5 384-423 K398E/R400E): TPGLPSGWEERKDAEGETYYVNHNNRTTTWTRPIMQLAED
Nedd4L WW2 domain Lys378Glu, sequence (Q96PU5 384-423 K398E): as the sequence (Q96PU5 384-423 K398E/R400E) above, with E17R counted along it
Smurf2 WW3 domain R312E, sequence (Q9HAU4 297-333 R312E limits assumed): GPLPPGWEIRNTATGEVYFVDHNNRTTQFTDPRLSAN
Nedd4L WW2 domain Arg380Glu, sequence (Q96PU5 384-423 R400E): as the sequence (Q96PU5 384-423 K398E/R400E) above, with E15K counted along it

Ac-ELESPPPPYSRYPMD-NH2 [Smad7 peptide]
dissociation constants [1]: in the μM range | effect of domain pairs on affinity ([2]; in vitro, versus single domains): does not increase the affinity in vitro | dissociation constants ([2]; three possible WW-WW pairs, values shown in Figure 1B only): in the μM range | stoichiometry (peptide per protein) (Nedd4L WW2-WW3 pair): two equivalents of peptide per protein | peptide affinity [3]: close to those of the single domains | preferred WW domain (Nedd4L WW domains): preferentially uses WW2 | Kd [4]: 15.4 ± 3.5 µM | Kd [5]: 23.5 ± 1.5 µM | Kd [6]: 27.3 ± 2.2 µM | Kd (Smurf1 WW2 [7]): 4.1 ± 0.6 µM | stoichiometry (Smurf1 WW2 [7]; ITC, independent WW2, 15 °C, Tris buffer): 1 | affinity (Smurf1 WW1 [8]): very low affinity | stoichiometry (Smurf1 WW1-WW2 [9]; ITC, 15 °C, Tris buffer): 0.7 | stoichiometry (Smurf1 WW1-WW2 [9]; ITC, all temperatures): < 1 | Kd (Smurf1 WW1-WW2 [9]; affinity (KD), ITC, 15 °C, Tris buffer (Figure 1C), at least three times, two protein expression batches): 1.7 ± 0.3 µM | affinity increase due to the WW domain pair (Smurf1 WW1-WW2 [9]; pair versus Smurf1 WW2 at a given temperature): about 2 fold | affinity (Smurf2 WW2): very low affinity | stoichiometry (Smurf2 WW2-WW3 [10]; ITC, all temperatures): < 1 | Kd (Smurf2 WW2-WW3 [10]; affinity (KD), ITC, 15 °C): 1.7 ± 0.3 µM | affinity increase due to the WW domain pair (Smurf2 WW2-WW3 [10]; pair versus Smurf2 WW3 at a given temperature): about 2 fold | reduction of affinity (Smurf1 WW1-WW2 Arg243Ala): 3 fold | reduction of affinity (Smurf1 WW1-WW2 Gln249Glu): 3 fold | reduction of affinity [11]: 3 fold | reduction of affinity (Smurf1 WW1-WW2 Arg243Glu): 10 fold | Kd [12]: 48.6 ± 6.4 µM | decrease of binding affinity ([12]; R295E versus wild type): approximately 8 fold | Kd (Smurf2 WW3 domain R312E): 34.2 ± 1.6 µM | Kd (YAP WW1 domain): 6.9 ± 0.28 µM | preferred WW domain (YAP WW1 domain; ITC, 15°C): YAP WW1 domain preferentially binds | dissociation constant relative to WW1 (YAP WW2): 9 fold | Kd (YAP WW1-WW2 pair): 9.8 ± 0.9 µM | affinity, WW1-WW2 pair versus independent WW1 (YAP WW1-WW2 pair; ITC): binds slightly worse than the isolated WW1 | stoichiometry N (YAP WW1-WW2 pair; ITC, 15°C): 1 | dimer population in the presence of peptide (Smurf1 WW2 [13]): reduced | dimer population in the presence of peptide (Smurf1 WW1 [14]): unaffected | species detected (Smurf1 WW1-WW2 [15]): monomeric complexes, protein dimers bound to only one ligand, dimers bound to two ligands and higher order species; also recorded: dimers with one or with two bound ligands and trimers | species detected (Smurf2 WW2-WW3 [16]): dimers with one or with two bound ligands and trimers | WW domain used for interaction (Smurf1 WW1-WW2 pair): using the WW2 domain | WW domain used for interaction (Smurf2): the WW3 for Smurf2

Smad7: full-length protein Smad7 (wild type), flag epitope-tagged, expressed in HEK293T
binding to HA-YAP in immunoprecipitation (HA-YAP): binding is observed
